Data from ChEMBL document CHEMBL1126175, “Synthesis and antibacterial activity of new tetracyclic quinolone antibacterials” (J Med Chem, 1992).
Values after ≈ are worked out from the molar mass of the structure shown.

What was measured:
Staphylococcus aureus [1] = assay: In vitro antibacterial activity against staphylococcus aureus FDA 209P JC-1,Sa(F)(gram-positive); format: functional
In short: (§1)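 MIC by serial 2-fold agar dilution on Mueller–Hinton agar; inoculum about 10^6 CFU/mL; MIC taken as lowest concentration preventing visible growth after 18 h at 37 °C.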

Escherichia coli [2] = assay: In vitro antibacterial activity against Escherichia coli KC-14, Ec(K), (gram-negative); format: functional; in short: as §1
[3] = system: Staphylococcus epidermidis; assay: In vitro antibacterial activity against staphylococcus epidermidis IAM 1296, (gram-positive); format: functional; in short: as §1
Staphylococcus aureus [4] = assay: In vitro antibacterial activity against staphylococcus aureus IID 803,(gram-positive); format: functional; in short: as §1
Escherichia coli [5] = assay: In vitro antibacterial activity against Escherichia coli NIHJ JC-2,(gram-negative)
Pseudomonas aeruginosa [6] = assay: In vitro antibacterial activity against Pseudomonas aeruginosa E-2,Pa(E),(gram-negative); format: functional; in short: as §1
Pseudomonas aeruginosa [7] = assay: In vitro antibacterial activity against Pseudomonas aeruginosa IFO 3445,Pa(I),(gram-negative); format: functional; in short: as §1
Enterococcus faecalis = assay: In vitro antibacterial activity against Enterococcus faecalis IID 682,[…],(gram-positive); format: functional; in short: as §1
Klebsiella pneumoniae = assay: In vitro antibacterial activity against klebsiella pneumoniae B54,Kp,(gram-negative); format: functional
Escherichia coli [8] = assay: In vitro antibacterial activity was measured against nalidixic acid resistant strain 4 from Escherichia coli KC-14; format: functional
In short: (§2)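 MIC by serial 2-fold agar dilution on Mueller–Hinton agar, inoculum about 10^6 CFU/mL. Plates were incubated 37 °C for 18 h. MIC was the lowest concentration preventing visible growth.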

Escherichia coli [9] = assay: The effect on systematic infection in mice infected with Escherichia coli KC-14, administered perorally; format: functional
In short: (§3)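 Male ddY mice (20–22 g), five per group, received 0.5 mL bacterial dilution intraperitoneally at 35 or 500 times the 50% lethal dose. Compound was given orally 1 h postinfection, suspended in 0.5% sodium (carboxymethyl)cellulose or dissolved in sterile distilled water. Survival was scored after 1 week. Oral ED50 was reported with 95% confidence limits.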

Pseudomonas aeruginosa [10] = assay: The effect on systematic infection in mice infected with Pseudomonas aeruginosa E-2, administered perorally; format: functional
Escherichia coli [11] = assay: In vitro antibacterial activity was measured against nalidixic acid resistant strain 6 from Escherichia coli KC-14; format: functional; in short: as §2
Escherichia coli [12] = assay: In vitro antibacterial activity was measured against nalidixic acid resistant strain 5 from Escherichia coli KC-14; format: functional; in short: as §2
Escherichia coli [13] = assay: In vitro antibacterial activity was measured against nalidixic acid resistant strain 1 from Escherichia coli KC-14; format: functional; in short: as §2
Escherichia coli [14] = assay: In vitro antibacterial activity was measured against nalidixic acid resistant strain 3 from Escherichia coli KC-14; format: functional; in short: as §2
Escherichia coli [15] = assay: In vitro antibacterial activity was measured against nalidixic acid resistant strain 2 from Escherichia coli KC-14; format: functional; in short: as §2
Escherichia coli [16] = assay: In vitro antibacterial activity was measured against nalidixic acid resistant strain 7 from Escherichia coli KC-14; format: functional; in short: as §2
Staphylococcus aureus [17] = assay: The effect on systematic infection in mice infected with Staphylococcus aureus IID 803, administered perorally; format: functional; in short: as §3
Pseudomonas aeruginosa [18] = assay: The effect on systematic infection in mice infected with Pseudomonas aeruginosa, administered perorally; format: functional; in short: as §3

| Structure (SMILES) | MIC (Staphylococcus aureus [1]) | MIC (Escherichia coli [2]) | MIC [3] | MIC (Staphylococcus aureus [4]) | MIC (Escherichia coli [5]) | MIC (Pseudomonas aeruginosa [6]) | MIC (Pseudomonas aeruginosa [7]) | MIC (Enterococcus faecalis) | MIC (Klebsiella pneumoniae) | MIC (Escherichia coli [8]) | ED50 (Escherichia coli [9]) | ED50 (Pseudomonas aeruginosa [10]) | MIC (Escherichia coli [11]) | MIC (Escherichia coli [12]) | MIC (Escherichia coli [13]) | MIC (Escherichia coli [14]) | MIC (Escherichia coli [15]) | MIC (Escherichia coli [16]) | ED50 (Staphylococcus aureus [17]) | ED50 (Pseudomonas aeruginosa [18]) |
| --- | --- | --- | --- | --- | --- | --- | --- | --- | --- | --- | --- | --- | --- | --- | --- | --- | --- | --- | --- | --- |
| CN1CCN(c2c(F)cc3c(=O)c(S(=O)(=O)O)c4scc5n4c3c2OC5)CC1 | > 100 µg/mL | > 100 µg/mL | > 100 µg/mL | > 100 µg/mL | > 100 µg/mL | > 100 µg/mL | > 100 µg/mL | > 100 µg/mL | > 100 µg/mL |  |  |  |  |  |  |  |  |  |  |  |
| CC1CN(c2c(F)cc3c(=O)c(C(=O)O)c4scc5n4c3c2OC5)CCN1 (centres undefined) | 0.2 µg/mL (≈ 0.514 µM) | 0.1 µg/mL (≈ 0.257 µM) | 0.78 µg/mL (≈ 2 µM) | 0.2 µg/mL (≈ 0.514 µM) | 0.2 µg/mL (≈ 0.514 µM) | 0.78 µg/mL (≈ 2 µM) | 1.56 µg/mL (≈ 4.01 µM) | 0.78 µg/mL (≈ 2 µM) | 0.1 µg/mL (≈ 0.257 µM) |  |  |  |  |  |  |  |  |  |  |  |
| CN1CCN(c2c(F)cc3c(=O)cc4scc5n4c3c2OC5)CC1 | > 100 µg/mL | > 100 µg/mL | > 100 µg/mL | > 100 µg/mL | > 100 µg/mL | > 100 µg/mL | > 100 µg/mL | > 100 µg/mL | > 100 µg/mL |  |  |  |  |  |  |  |  |  |  |  |
| CC1COc2c(N3CCNCC3)c(F)cc3c(=O)c(C(=O)O)cn1c23 (centres undefined) | 0.39 µg/mL (≈ 1.12 µM) | 0.1 µg/mL (≈ 0.288 µM) | 0.78 µg/mL (≈ 2.25 µM) | 0.39 µg/mL (≈ 1.12 µM) | 0.1 µg/mL (≈ 0.288 µM) | 1.56 µg/mL (≈ 4.49 µM) | 1.56 µg/mL (≈ 4.49 µM) | 1.56 µg/mL (≈ 4.49 µM) | 0.1 µg/mL (≈ 0.288 µM) | 0.39 µg/mL (≈ 1.12 µM) | 1.1 mg/kg |  | 0.78 µg/mL (≈ 2.25 µM) | 0.78 µg/mL (≈ 2.25 µM) | 6.25 µg/mL (≈ 18 µM) | 0.78 µg/mL (≈ 2.25 µM) | 6.25 µg/mL (≈ 18 µM) | 0.39 µg/mL (≈ 1.12 µM) | 11.5 mg/kg | 22.9 µg/mL (≈ 65.9 µM) |
| Cl.O=C(O)c1cn(C2CC2)c2cc(N3CCNCC3)c(F)cc2c1=O [CIPROFLOXACIN HYDROCHLORIDE] | 0.2 µg/mL |  | 1.56 µg/mL | 0.78 µg/mL | 0.05 µg/mL | 0.78 µg/mL | 0.78 µg/mL | 0.78 µg/mL |  |  |  |  |  |  |  |  |  |  |  |  |
| CCn1cc(C(=O)O)c(=O)c2ccc(C)nc21 [NALIDIXIC ACID] |  |  |  |  |  |  |  |  |  | 100 µg/mL (≈ 431 µM) |  |  | 100 µg/mL (≈ 431 µM) | 100 µg/mL (≈ 431 µM) | > 1600 µg/mL | 200 µg/mL (≈ 861 µM) | > 1600 µg/mL | 100 µg/mL (≈ 431 µM) |  |  |
| CCn1cc(C(=O)O)c(=O)c2cc(F)c(N3CCNCC3)cc21 [NORFLOXACIN] | 0.39 µg/mL (≈ 1.22 µM) | 0.2 µg/mL (≈ 0.626 µM) | 3.13 µg/mL (≈ 9.8 µM) | 1.56 µg/mL (≈ 4.89 µM) | 0.2 µg/mL (≈ 0.626 µM) | 1.56 µg/mL (≈ 4.89 µM) | 1.56 µg/mL (≈ 4.89 µM) | 1.56 µg/mL (≈ 4.89 µM) | 0.1 µg/mL (≈ 0.313 µM) |  |  |  |  |  |  |  |  |  |  |  |

Further lines, with some results ahead:

| MIC (Staphylococcus aureus [1]) | MIC (Escherichia coli [2]) | MIC [3] | MIC (Staphylococcus aureus [4]) | MIC (Escherichia coli [5]) | MIC (Pseudomonas aeruginosa [6]) | MIC (Pseudomonas aeruginosa [7]) | MIC (Enterococcus faecalis) | MIC (Klebsiella pneumoniae) | Structure (SMILES) | MIC (Escherichia coli [8]) | ED50 (Escherichia coli [9]) | ED50 (Pseudomonas aeruginosa [10]) | MIC (Escherichia coli [11]) | MIC (Escherichia coli [12]) | MIC (Escherichia coli [13]) | MIC (Escherichia coli [14]) | MIC (Escherichia coli [15]) | MIC (Escherichia coli [16]) | ED50 (Staphylococcus aureus [17]) | ED50 (Pseudomonas aeruginosa [18]) |
| --- | --- | --- | --- | --- | --- | --- | --- | --- | --- | --- | --- | --- | --- | --- | --- | --- | --- | --- | --- | --- |
| 0.05 µg/mL (≈ 0.133 µM) | 0.39 µg/mL (≈ 1.04 µM) | 0.1 µg/mL (≈ 0.266 µM) | 0.05 µg/mL (≈ 0.133 µM) | 0.39 µg/mL (≈ 1.04 µM) | 0.39 µg/mL (≈ 1.04 µM) | 1.56 µg/mL (≈ 4.14 µM) | 0.39 µg/mL (≈ 1.04 µM) | 0.2 µg/mL (≈ 0.531 µM) | O=C(O)c1c(=O)c2cc(F)c(N3CCOCC3)c3c2n2c(csc12)CO3 |  |  |  |  |  |  |  |  |  |  |  |
| 0.2 µg/mL (≈ 0.598 µM) | 0.39 µg/mL (≈ 1.17 µM) | 0.1 µg/mL (≈ 0.299 µM) | 0.1 µg/mL (≈ 0.299 µM) | 0.39 µg/mL (≈ 1.17 µM) | 6.25 µg/mL (≈ 18.7 µM) | 1.56 µg/mL (≈ 4.67 µM) | 0.78 µg/mL (≈ 2.33 µM) | 0.2 µg/mL (≈ 0.598 µM) | CN(C)c1c(F)cc2c(=O)c(C(=O)O)c3scc4n3c2c1OC4 |  |  |  |  |  |  |  |  |  |  |  |
| 0.1 µg/mL (≈ 0.267 µM) | 3.13 µg/mL (≈ 8.36 µM) | 0.2 µg/mL (≈ 0.534 µM) | 0.1 µg/mL (≈ 0.267 µM) | 0.78 µg/mL (≈ 2.08 µM) | 6.25 µg/mL (≈ 16.7 µM) | 12.5 µg/mL (≈ 33.4 µM) | 1.56 µg/mL (≈ 4.17 µM) | 1.56 µg/mL (≈ 4.17 µM) | O=C(O)c1c(=O)c2cc(F)c(N3CCCCC3)c3c2n2c(csc12)CO3 |  |  |  |  |  |  |  |  |  |  |  |
| 0.1 µg/mL | 0.1 µg/mL | 0.2 µg/mL | 0.1 µg/mL | 0.1 µg/mL | 0.78 µg/mL | 0.78 µg/mL | 0.39 µg/mL | 0.1 µg/mL | CN1CCN(c2c(F)cc3c(=O)c(C(=O)O)c4scc5n4c3c2OC5)CC1.Cl | 0.2 µg/mL | 1.01 mg/kg | 17.7 mg/kg | 0.39 µg/mL | 0.39 µg/mL | 1.56 µg/mL | 0.39 µg/mL | 3.13 µg/mL | 0.2 µg/mL | 8.1 mg/kg |  |
| 0.78 µg/mL (≈ 2.44 µM) | 0.2 µg/mL (≈ 0.624 µM) | 3.13 µg/mL (≈ 9.77 µM) | 0.78 µg/mL (≈ 2.44 µM) | 0.2 µg/mL (≈ 0.624 µM) | 1.56 µg/mL (≈ 4.87 µM) | 1.56 µg/mL (≈ 4.87 µM) | 3.13 µg/mL (≈ 9.77 µM) | 0.1 µg/mL (≈ 0.312 µM) | CCn1cc(C(=O)O)c(=O)c2cc(F)c(N3CCNCC3)nc21 [ENOXACIN] |  |  |  |  |  |  |  |  |  |  |  |
